Measurements as given in ChEMBL document CHEMBL3877308, “Design, synthesis and in vitro biological evaluation of oligopeptides targeting E. coli type I signal peptidase (LepB)” (Bioorg Med Chem, 2017).
≈ marks a conversion by molar mass, not a printed value.

Key:
[1] = molecular target: Signal peptidase I (Escherichia coli K-12) (UniProt P00803); assay: (§1) Inhibition of full length Escherichia coli His6-tagged LepB expressed in Escherichia coli C43(DE3) at 100 uM using dabcyl-VEVGGTATAGAFSRPGLE-(EDANS) as substrate preincubated for 10 mins followed by substrate addition measured for 2 hrs by FRET assay relative to control
Signal peptidase I (Escherichia coli K-12), sequence (P00803 whole entry): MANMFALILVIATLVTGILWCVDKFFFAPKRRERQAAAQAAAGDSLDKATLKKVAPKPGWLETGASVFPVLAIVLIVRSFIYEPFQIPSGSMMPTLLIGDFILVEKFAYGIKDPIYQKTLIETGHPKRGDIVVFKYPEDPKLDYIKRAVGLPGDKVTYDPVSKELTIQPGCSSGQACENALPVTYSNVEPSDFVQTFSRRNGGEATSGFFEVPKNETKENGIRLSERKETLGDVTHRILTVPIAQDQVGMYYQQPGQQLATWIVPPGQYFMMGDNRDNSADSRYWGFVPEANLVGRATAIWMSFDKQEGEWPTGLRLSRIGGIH
Outline: (§2)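 Enzyme came from the membrane fraction, extracted with 1% reduced Triton X-100 and purified by metal-chelation chromatography in 0.5% detergent. FRET pair was dabcyl acceptor and EDANS donor. EcLepB (final about 50 nM) was pre-incubated with compound 10 min at 22 °C. Reaction was then run with 8 µM substrate, following the linear fluorescence increase at 22 °C for 2 h.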

[2] = molecular target: Signal peptidase I (Escherichia coli K-12) (UniProt P00803); assay: as §1, with “C43(DE3) assessed as residual activity” for “C43(DE3)”, “1.25” for “100”; outline: as §2
Pseudomonas aeruginosa [3] = assay: Antibacterial activity against wild type Pseudomonas aeruginosa PAO1 after 16 to 20 hrs by broth microdilution assay; assay type: functional
Outline: (§3)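 MIC by broth microdilution in cation-adjusted Mueller-Hinton II medium, following EUCAST and CLSI guidelines; panel of Gram-negative strains plus S. aureus ATCC 29213.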

Escherichia coli [4] = assay: Antibacterial activity against wild type Escherichia coli ATCC 25922 after 16 to 20 hrs by broth microdilution assay; assay type: functional; outline: as §3
Pseudomonas aeruginosa [5] = assay: Antibacterial activity against wild type Pseudomonas aeruginosa PAO750 harboring efflux defective mutant after 16 to 20 hrs by broth microdilution assay; assay type: functional
Outline: (§4)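 Broth microdilution MIC in cation-adjusted Mueller-Hinton II medium, following EUCAST and CLSI guidelines; tested on a panel of Gram-negative strains plus S. aureus ATCC 29213 (wild-type).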

[6] = molecular target: Signal peptidase I (Escherichia coli K-12) (UniProt P00803); assay: as §1, with “C43(DE3) assessed as residual activity” for “C43(DE3)”, “0.001” for “100”; outline: as §2
[7] = Hemolytic activity against human RBC at 100 uM after 45 mins by spectrophotometric method relative to control; assay type: ADME, cell-based, Erythrocyte; settings: red blood cells (RBC), read-out: Activity
Outline: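 Hemolysis was tested using red blood cells from heparinized human blood.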

[8] = molecular target: Signal peptidase I (Escherichia coli K-12) (UniProt P00803); assay: as §1, with “C43(DE3) assessed as residual activity” for “C43(DE3)”, “0.039” for “100”; outline: as §2
[9] = molecular target: Signal peptidase I (Escherichia coli K-12) (UniProt P00803); assay: as §1, with “C43(DE3) assessed as residual activity” for “C43(DE3)”, “0.078” for “100”; outline: as §2
Signal peptidase I = Signal peptidase I (Escherichia coli K-12, UniProt P00803); assay: Inhibition of full length Escherichia coli His6-tagged LepB expressed in Escherichia coli C43(DE3) using dabcyl-VEVGGTATAGAFSRPGLE-(EDANS) as substrate preincubated for 10 mins followed by substrate addition measured for 2 hrs by FRET assay
Signal peptidase I, sequence (P00803 whole entry): as above
Outline: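 Enzyme extracted from the membrane fraction with 1% reduced Triton X-100 and purified by metal-chelation chromatography in 0.5% detergent. Enzyme (final ~50 nM) was pre-incubated with compound for 10 min at 22 °C. The linear rise in EDANS donor fluorescence (dabcyl acceptor) was then followed at 22 °C for 2 h. IC50 came from non-linear regression of sigmoidal rate-versus-concentration curves.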

Escherichia coli [10] = assay: Antibacterial activity against Escherichia coli D22 harboring lpxC mutant after 16 to 20 hrs by broth microdilution assay; assay type: functional; outline: as §4
Acinetobacter baumannii = assay: Antibacterial activity against wild type Acinetobacter baumannii ATCC 19606 after 16 to 20 hrs by broth microdilution assay; assay type: functional; outline: as §3
Escherichia coli [11] = assay: Antibacterial activity against Escherichia coli CH3130 harboring tolC deletion mutant after 16 to 20 hrs by broth microdilution assay; assay type: functional; outline: as §4
[12] = molecular target: Signal peptidase I (Escherichia coli K-12) (UniProt P00803); assay: as §1, with “C43(DE3) assessed as residual activity” for “C43(DE3)”, “0.0005” for “100”; outline: as §2
[13] = molecular target: Signal peptidase I (Escherichia coli K-12) (UniProt P00803); assay: as §1, with “C43(DE3) assessed as residual activity” for “C43(DE3)”, “0.01” for “100”; outline: as §2
[14] = molecular target: Signal peptidase I (Escherichia coli K-12) (UniProt P00803); assay: as §1, with “C43(DE3) assessed as residual activity” for “C43(DE3)”, “0.02” for “100”; outline: as §2
[15] = molecular target: Signal peptidase I (Escherichia coli K-12) (UniProt P00803); assay: (§5) Inhibition of full length Escherichia coli His6-tagged LepB expressed in Escherichia coli C43(DE3) assessed as residual activity at 5 uM using dabcyl-VEVGGTATAGAFSRPGLE-(EDANS) as substrate preincubated for 10 mins followed by substrate addition measured for 2 hrs by FRET assay relative to control; outline: as §2
[16] = molecular target: Signal peptidase I (Escherichia coli K-12) (UniProt P00803); assay: as §5, with “0.156” for “5”; outline: as §2
[17] = molecular target: Signal peptidase I (Escherichia coli K-12) (UniProt P00803); assay: as §5, with “0.625” for “5”; outline: as §2
[18] = molecular target: Signal peptidase I (Escherichia coli K-12) (UniProt P00803); assay: as §5, with “0.313” for “5”; outline: as §2
[19] = molecular target: Signal peptidase I (Escherichia coli K-12) (UniProt P00803); assay: as §5, with “0.005” for “5”; outline: as §2
[20] = Cytotoxicity against human HepG2 cells assessed as reduction in cell viability after 72 hrs by fluorescein diacetate dye based fluorometric microculture assay; assay type: toxicity
Outline: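 FMCA on HepG2 cells read at 72 h. Survival index (%) is fluorescence in test wells as percent of control cultures, with blank values subtracted. IC50 was obtained by non-linear regression of log concentration-effect curves.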

Staphylococcus aureus = assay: Antibacterial activity against wild type Staphylococcus aureus ATCC 29213 after 16 to 20 hrs by broth microdilution assay; assay type: functional; outline: as §3
[21] = molecular target: Signal peptidase I (Escherichia coli K-12) (UniProt P00803); assay: as §5, with “0.002” for “5”; outline: as §2
[22] = molecular target: Signal peptidase I (Escherichia coli K-12) (UniProt P00803); assay: Inhibition of full length Escherichia coli His6-tagged LepB expressed in Escherichia coli C43(DE3) assessed as residual activity at 2.5 uM using dabcyl-VEVGGTATAGAFSRPGLE-(EDANS) as substrate preincubated for 10 mins followed by substrate addition measured for 2 hrs by FRET assay relative to control; outline: as §2
Klebsiella pneumoniae = assay: Antibacterial activity against wild type Klebsiella pneumoniae […] after 16 to 20 hrs by broth microdilution assay; assay type: functional; outline: as §3
[23] = molecular target: Signal peptidase I (Escherichia coli K-12) (UniProt P00803); assay: Inhibition of full length Escherichia coli His6-tagged LepB expressed in Escherichia coli C43(DE3) assessed as residual activity at 10 uM using dabcyl-VEVGGTATAGAFSRPGLE-(EDANS) as substrate preincubated for 10 mins followed by substrate addition measured for 2 hrs by FRET assay relative to control; outline: as §2

In the case of `CC(=O)N[C@@H](C)C(=O)C(=O)NCc1cccc2ccccc12`, the inhibition [1] is reported as 31%.
In the case of `CC(=O)N1CCC[C@H]1C(=O)N[C@H](C(=O)N[C@@H](C)C(=O)N[C@@H](CC(N)=O)C(=O)N[C@@H](C)C(=O)C(=O)NC(C)(C)C)[C@H](C)O`, the inhibition [1] is reported as 22.5%.
For `CCCCCCCCCC(=O)N1CCC[C@H]1C(=O)N[C@H](C(=O)N[C@@H](C)C(=O)N[C@@H](CC(N)=O)C(=O)N[C@@H](C)C(=O)O)[C@H](C)O`, the inhibition [1] was 38%.
Compound `CCCCCCCCCC(=O)N1CCC[C@H]1C(=O)N[C@H](C(=O)N[C@@H](C)C(=O)N[C@@H](CC(N)=O)C(=O)N[C@@H](C)C(=O)N1CCC[C@H]1C(=O)NC)[C@H](C)O` has an inhibition [1] of 31.3%.
`CC(=O)N1CCC[C@H]1C(=O)N[C@H](C(=O)N[C@@H](C)C(=O)N[C@@H](CC(N)=O)C(=O)N[C@@H](C)B1O[C@@H]2C[C@@H]3C[C@@H](C3(C)C)[C@]2(C)O1)C(C)O` (single isomer, unassigned) showed an inhibition [1] of 26%.
`CCCCCCc1ccc(-c2ccc(C(=O)N3CCC[C@H]3C(=O)N[C@H](C(=O)N[C@@H](C)C(=O)N[C@@H](CC(N)=O)C(=O)N[C@@H](C)B3O[C@@H]4C[C@@H]5C[C@@H](C5(C)C)[C@]4(C)O3)[C@H](C)O)cc2)cc1` showed an Activity [2] of 11.4%, an MIC (Pseudomonas aeruginosa [3]) of over 64 µg/mL and an MIC (Escherichia coli [4]) of over 64 µg/mL. The MIC (Pseudomonas aeruginosa [5]) was over 64 µg/mL, the Activity [6] was 94.4% and the hemolysis at 0.75 h, 100 µM [7] was 1.1%. The Activity [8] was 16.8%, the Activity [9] was 11.5% and the IC50 (Signal peptidase I) was 12 nM. The MIC (Escherichia coli [10]) was 16 µg/mL (≈ 18.4 µM), the MIC (Acinetobacter baumannii) was over 64 µg/mL and the MIC (Escherichia coli [11]) was 64 µg/mL (≈ 73.5 µM). For the same compound, the Activity [12] was 100%, the inhibition [1] was over 50% and the Activity [13] was 57%. The Activity [14] was 51.2%, the Activity [15] was 11.2% and the Activity [16] was 16.9%. For the same compound, the Activity [17] was 16%, the Activity [18] was 17.4% and the Activity [19] was 82.2%. It also gave an IC50 at 72 h [20] of 4700 nM, an MIC (Staphylococcus aureus) of 4 µg/mL (≈ 4.59 µM) and an Activity [21] of 92.8%. It also gave an Activity [22] of 7.64% and an MIC (Klebsiella pneumoniae) of over 64 µg/mL.
Work on `CCCCCCc1ccc(-c2ccc(C(=O)N3CCC[C@H]3C(=O)N[C@H](C(=O)N[C@@H](C)C(=O)N[C@@H](CC(N)=O)C(=O)N[C@@H](C)B(O)O)[C@H](C)O)cc2)cc1` yielded an Activity [2] of 16.8%, an MIC (Pseudomonas aeruginosa [3]) of over 64 µg/mL and an MIC (Escherichia coli [4]) of over 64 µg/mL. It also gave an MIC (Pseudomonas aeruginosa [5]) of over 64 µg/mL, a hemolysis at 0.75 h, 100 µM [7] of 1.1% and an Activity [8] of 97%. For the same compound, the Activity [9] was 95.5%, the IC50 (Signal peptidase I) was 230 nM and the MIC (Escherichia coli [10]) was over 64 µg/mL. The MIC (Acinetobacter baumannii) was over 64 µg/mL, the MIC (Escherichia coli [11]) was over 64 µg/mL and the inhibition [1] was over 50%. It also gave an Activity [13] of 97.1%, an Activity [14] of 97.9% and an Activity [15] of 4.71%. It also gave an Activity [16] of 62.6%, an Activity [17] of 33.5% and an Activity [23] of 7.23%. For the same compound, the Activity [18] was 38.4%, the IC50 at 72 h [20] was over 64000 nM and the MIC (Staphylococcus aureus) was 4 µg/mL (≈ 5.43 µM). For the same compound, the Activity [22] was 7.49% and the MIC (Klebsiella pneumoniae) was over 64 µg/mL.
Compound `CCCCCCCCCC(=O)N1CCC[C@H]1C(=O)N[C@H](C(=O)N[C@@H](C)C(=O)N[C@@H](CC(N)=O)C(=O)N[C@@H](C)C(=O)C(=O)NC(C)(C)C)[C@H](C)O` has an inhibition [1] of 31.5%.
